Test results published in ChEMBL document CHEMBL5329173, “Proline pre-conditioning of Jurkat cells improves recovery after cryopreservation” (RSC Med Chem, 2023).
Active and inactive are the calls of the source. The rule behind the calls is not given here.

Tests used:
[1] = Cytotoxicity against human Jurkat E6.1 cells assessed as cell growth inhibition at 200 mM incubated for 24 hrs by trypan blue exclusion method relative to control; format: toxicity, cell-based; details: read-out: Activity
Outline: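 Amino acid additives dissolved in complete Advanced RPMI 1640 (base medium contains 0.17 mM L-proline, 0.10 mM L-alanine) and sterile filtered. Jurkat cells seeded at 1 × 10^6 mL−1 and held 24 h at 37 °C, 5% CO2 without freezing. Counts taken every 4 h, with live/dead scored by trypan blue exclusion on an automated counter. Growth and viability were compared with additive-free medium; mean ± SD of independent experiments.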

Jurkat E6.1 [2] = experiment: (§1) Effect of compound on cryopreserved human Jurkat E6.1 cells recovery assessed as increase in post-thaw cell recovery at 200 mM preincubated for 24 hrs followed by media replacement and cryopreserved at -1 degreeC/min to -80 degreeC/min and measured after 24 hrs post-thaw by trypan blue exclusion method (Rvb=63 %); format: functional
Outline: (§2)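 Cells were pre-incubated 24 h in medium with amino acid at the stated density, then the medium was replaced with fresh additive-free medium. Cells were adjusted to 1 × 10^6 cells per mL and held 10 min at room temperature in medium with 5% DMSO. They were cooled at −1 °C min−1 to −80 °C and stored ≥24 h. Thawing was 5 min in a 37 °C water bath, followed by culture at 37 °C, 5% CO2. Recovery relative to pre-freeze count was determined by trypan blue exclusion.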

Jurkat E6.1 [3] = experiment: Cytotoxicity against human Jurkat E6.1 cells assessed as decrease in metabolic activity at 200 mM incubated for 24 hrs by resazurin assay; format: toxicity, cell-based; details: jurkat e6.1, 24 h, 200000 µM
Outline: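 Cells were incubated 24 h at 37 °C in medium containing 200 mM additive, then readjusted to 1 × 10^6 cells per mL. They were resuspended in resazurin solution made in additive-free complete medium and incubated 3 or 4 h at 37 °C. Fluorescence was read at 590/35 nm emission and expressed as % of untreated control. Mean ± SD, at least three independent experiments.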

Jurkat E6.1 [4] = experiment: as §1, with “cell recovery at 0.8 millions/ml cell density at 200” for “cell recovery at 200”, “exclusion method” for “exclusion method (Rvb=63 %)”; format: functional, cell-based; outline: as §2
Jurkat E6.1 [5] = experiment: as §1, with “cell recovery at 0.5 millions/ml cell density at 200” for “cell recovery at 200”, “exclusion method” for “exclusion method (Rvb=63 %)”; format: functional; outline: as §2
[6] = Cytotoxicity against human Jurkat E6.1 cells assessed as cell growth inhibition at 100 mM incubated for 24 hrs by trypan blue exclusion method relative to control

SMILES: C[C@H](N)C(=O)O [ALANINE]
- inhibition at 24 h, 200000 µM [1]: 72%
- Activity (Jurkat E6.1 [2]): 49%
- Activity (Jurkat E6.1 [3]): Non-Toxic
- Activity (Jurkat E6.1 [4]): Active
- Activity (Jurkat E6.1 [5]): 83%

SMILES: O=C(O)[C@H]1CCCN1 [D-PROLINE]
- inhibition at 24 h, 200000 µM [1]: 107%
- Activity (Jurkat E6.1 [2]): 52%
- Activity (Jurkat E6.1 [3]): Toxic

SMILES: O=C(O)[C@@H]1CCCN1 [PROLINE]
- inhibition at 24 h, 200000 µM [1]: 46%
- Activity (Jurkat E6.1 [2]): 70%
- Activity (Jurkat E6.1 [3]): Non-Toxic
- Activity (Jurkat E6.1 [4]): Active
- Activity (Jurkat E6.1 [5]): 77%
- inhibition at 24 h, 100000 µM [6]: 34%
